Assay [1] concerns Nucleic Acid. The assay can be described thus: Induction of Escherichia coli pUC19 DNA cleavage assessed as conversion of supercoiled DNA to nicked form of DNA at 60 uM treated after 2 hrs before UV-vis irradiation measured after 1 hr by ethidium bromide staining. Type of assay: nucleic-acid assay. The essentials:
(§1)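 pUC-19 plasmid DNA photolysed at 365 nm for 2 h in 1:9 DMSO:Tris buffer ([…], pH 7.2) with test compound at 40–80 μM, 37 °C. A control lane without compound and dark-incubated samples were run alongside. Cleavage read by gel separation as the percentage of supercoiled (Form I) DNA converted to nicked (Form II) and linear (Form III) forms.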

For assay [2], the system named is Nucleic Acid. Put plainly: Induction of Escherichia coli pUC19 DNA cleavage assessed as conversion of supercoiled DNA to nicked form of DNA at 40 uM […] by ethidium bromide staining. Type of assay: nucleic-acid assay. The essentials: as §1
For assay [3], the system named is Nucleic Acid. Put plainly: Induction of Escherichia coli pUC19 DNA cleavage assessed as conversion of supercoiled form of DNA to nicked and linear form of DNA at 80 uM treated after 2 hrs before UV-vis irradiation measured after 1 hr by ethidium bromide staining.

Structures are written as SMILES.

In the case of `Cc1ccc(C2=NOC(c3cc4ccccc4nc3Cl)C2)cc1` (stereo unspecified), the Activity with Nucleic Acid [1] turned out to be 50%; with Nucleic Acid [2] it was 20%; with Nucleic Acid [3], 85%.

`COc1ccc(C2=NOC(c3cc4ccccc4nc3Cl)C2)cc1` (stereo unspecified): the Activity with Nucleic Acid [1] came out at 50%; in the assay on Nucleic Acid [2], 20%; in the assay with Nucleic Acid [3], 85%.

As for `O=[N+]([O-])c1ccc(C2=NOC(c3cc4ccccc4nc3Cl)C2)cc1` (stereo unspecified), the Activity in the assay on Nucleic Acid [1] came to 50%; with Nucleic Acid [2], 20%; in the assay on Nucleic Acid [3], 85%.

`Clc1nc2ccccc2cc1C1CC(c2ccc(Br)cc2)=NO1` (stereo unspecified): the values for the Activity in the assay on Nucleic Acid [1], with Nucleic Acid [2] and in the assay on Nucleic Acid [3] were 50%, 20% and 85%, respectively.

Consider `Clc1ccc(C2=NOC(c3cc4ccccc4nc3Cl)C2)cc1` (stereo unspecified), for which the Activity in the assay on Nucleic Acid [1] is 50%; with Nucleic Acid [2], 20%; with Nucleic Acid [3], 85%.

In the case of `Clc1nc2ccccc2cc1C1CC(c2ccccc2)=NO1` (stereo unspecified), the figures for the Activity with Nucleic Acid [1], in the assay with Nucleic Acid [2] and in the assay with Nucleic Acid [3] were 50%, 20% and 85%, respectively.

As for `Oc1ccc(C2=NOC(c3cc4ccccc4nc3Cl)C2)cc1` (stereo unspecified), the Activity with Nucleic Acid [1] came out at 50%; in the assay with Nucleic Acid [2], 20%; with Nucleic Acid [3], 85%.

Source of the values: ChEMBL document CHEMBL2086287, “An efficient one-pot synthesis and photoinduced DNA cleavage studies of 2-chloro-3-(5-aryl-4,5-dihydroisoxazol-3-yl)quinolines” (Bioorg Med Chem Lett, 2012).
